Compounds with a hit are over-represented: about 4.1% of the library has one in this group of screens.
MC4R antagonist: antagonists of human melanocortin 4 receptor (MC4R). hit rate 0.48% among 360,000. inhibition, % at 6.5 µM. P32245. AID 540295. MC4R-expressing cells, MTII-stimulated cAMP, LANCE TR-FRET;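 active = inhibition above its plate's cutoff, the mean of tested wells on that plate plus 3 SD, cut at about 29% in these data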;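 also: 0% = Melanotan II alone and 100% = Melanotan II plus saturating MCL0020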
Target sequence (P32245 whole entry, looked up): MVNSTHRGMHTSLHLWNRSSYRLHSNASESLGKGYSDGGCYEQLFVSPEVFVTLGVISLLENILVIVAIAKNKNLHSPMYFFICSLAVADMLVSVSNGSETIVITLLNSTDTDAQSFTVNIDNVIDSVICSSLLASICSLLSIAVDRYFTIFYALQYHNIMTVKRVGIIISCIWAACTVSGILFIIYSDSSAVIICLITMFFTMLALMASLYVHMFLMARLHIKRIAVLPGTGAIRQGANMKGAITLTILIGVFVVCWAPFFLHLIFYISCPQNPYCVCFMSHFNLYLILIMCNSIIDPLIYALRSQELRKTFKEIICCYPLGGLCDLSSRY
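Assay system: human MC4R-expressing U2OS cells; reagent: Melanotan II stimulation of cells; dosing: 6.5 µM single dose; timing: compound 30 min, challenge 1 h, detection 1 h; signal: TR-FRET cAMP assay; replicates: one well per compound, no replicates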
MC4R barr agon: agonists of human melanocortin 4 receptor (MC4R) beta-arrestin | P32245 | U2OS MC4R beta-arrestin complementation, luminescence; percent of melanotan II response, DMSO zero | activation, % at 8.9 µM | hit rate 0.98% among 360,000 | AID 540308;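 active = activation above a per-plate cutoff, the mean activation of sample wells on that plate plus 3 SD, cut at about 8% in these data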
SMARCA2 act: SMARCA2 function activation, primary screen; MG213 cells, MMTV-luciferase reporter, dexamethasone, overnight; activation, % at 9.1 µM; hit rate 1% among 370,000; AID 652017; in the data active = activation above about 7.8%;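 also: 0% = vehicle wells and 100% = reference activator wells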
MPTP block: blocks calcium-induced mitochondrial swelling; hit rate 1.4% among 360,000; isolated mouse mitochondria, Ca2+ swelling absorbance, 30 min; inhibition, % at 10 µM;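 active = inhibition of 50% or more, scaled per plate between neutral and stimulator controls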;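 also: 0% = DMSO wells given calcium and 100% = 1 mM EGTA wells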
ATG4B inh: ATG4B (human) cysteine protease inhibition. Q9Y4P1. inhibition, % at 8.33 µM. ATG4B cleavage of LC3-PLA2, NBD-HPC fluorescence, 1 h. hit rate 0.51% among 340,000; in the data active = inhibition above about 40%
SMARCA2 conf: SMARCA2 activation, confirmation screen. shares compounds with SMARCA2 act. MG213 cells, MMTV-luciferase with dexamethasone, luminescence, overnight; MG213 cells expressing E1A, Rb sequestered; DMSO wells 0%, reference activator 100%. activation, % at 9.1 µM. hit rate 30% among 3,500;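 active = activation above its plate's cutoff, the mean activation of tested wells plus 3 SD, cut at about 7.9% in these data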
GAL4-VP16 Luc: GAL4-VP16 reporter activation counter-screen | shares compounds with SMARCA2 act | HEK293 GAL4-VP16 pG5luc reporter, luciferase luminescence; scaled: DMSO wells 0%, SAHA wells 100% | activation, % at 9.1 µM | hit rate 41% among 3,500 | AID 686939;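 active = activation above the solvent-only control well mean plus 3 SD, averaged across control plates, cut at about 5.2% in these data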
* hit, by the source's call; / = not tested or not shown; ! = a repeat was not active.

SMILES	MC4R antagonist	MC4R barr agon	SMARCA2 act	MPTP block	ATG4B inh	SMARCA2 conf	GAL4-VP16 Luc
Cc1ccccc1Nc1n[nH]c(=S)s1	2	-3	-2	-1	/	/	/
COc1ccc(/C=C2/CCc3ccccc3C2=O)cc1CN1CCOCC1	5	-3	8.0*	0	28	4	2
COc1ccc(CNC(=O)C[C@@H]2C=C[C@@H](NS(=O)(=O)c3cccc(OC)c3)[C@@H](CO)O2)cc1	/	/	2	1	/	/	/
O=c1cc(N/N=C/c2ccccc2)[nH]c(=O)[nH]1	3	0	-4	-1	-2	/	/
C(#Cc1ccccc1)Cn1nnc2ccccc21	7	-2	-1	1	1	/	/
O=[N+]([O-])c1ccc(OC2OCC(O)C(O)C2O)cc1 (stereo unspecified)	/	/	-4	/	/	/	/
CC(C)(C)c1ccc(S(=O)(=O)NCC2CCN(C(=O)C(=O)c3cccs3)CC2)cc1	/	/	-3	/	/	/	/
Cc1cc(C)n2nc(C(=O)Nc3ccc4c(c3)OCO4)cc2n1	1	-1	11*	1	-5	18*	9.7*
C/C(=N\NC(=O)c1nnn(-c2nonc2N)c1C)c1ccc(OCc2ccccc2)cc1	4	-2	14*	-2	-4	4	6.1*
CCN1CCN(c2ccc(NC(=O)c3cccc(F)c3)cc2Cl)CC1	-1	-2	14*	-2	-17	9.1*	5.8*
Cc1c(C(=O)OCC(=O)c2ccc3c(c2)OCCO3)oc2ccccc12	7	0	8.0*	1	18	4	2
C/C(=N\NC(=O)c1cccc(C)c1)c1cccc(NC(=O)c2ccco2)c1	0	1	11*	2	-2	3	1
COC(=O)c1cc2c(c3c4ccccc4n(S(=O)(=O)c4ccc(C)cc4)c13)C(=O)N(CC(C)C)C2	/	/	-4	/	/	/	/
CC(=O)N1CCn2c3c(c4cc(C)ccc42)CCCC31 (stereo unspecified)	16	-2	8.7*	0	-4	-4	0
O=C(OCc1nc2ccccc2s1)c1cc2ccccc2oc1=O	/	/	8.2*	/	/	6	9.1*
CC1CCN(C(=O)c2ncn3c2C(=O)NC[C@@H]3C)CC1	/	/	0	/	/	/	/
COc1ccc(CNS(=O)(=O)CC2NCc3cc(OC)ccc32)cc1 (stereo unspecified)	/	/	10.0*	/	/	2	0
Cc1ccc(OCC(O)CN2CCOCC2)c(C)c1 (stereo unspecified)	2	-1	8.3*	0	1	-2	1
CCOC(=O)[C@]12CCCCC/C=C\1N(Cc1ccc(OC)cc1)C(=O)[C@H]2CC(=O)NCC1CCCCC1	/	/	-3	/	/	/	/
COc1ccccc1-c1nnc(-c2ccc(C)cc2)o1	-2	-1	13*	4	-11	7	7.1*
CN1OC[C@@H]2CN(C(=O)CCc3ccccc3)[C@H](c3ccc(-n4ccnc4)cc3)C[C@@H]21	/	/	-1	-4	/	/	/
Cc1ccc(C(=O)/C=C/c2ccc3c(c2)OCO3)o1	-3	-1	11*	0	-4	9.4*	2
COc1ccc(NC(=S)NC(=NS(=O)(=O)c2ccc(Cl)cc2)c2ccccc2)cc1	5	0	-1	0	6	/	/
Cc1cc(OCC(=O)NC(C)C)cc(C)c1Cl	4	0	11*	-2	0	-5	-1
O=C1ON(Cc2ccccc2)C(c2ccccc2)N1c1ccccc1 (stereo unspecified)	3	3	11*	-2	4	-2	0
SMILES	MC4R antagonist	MC4R barr agon	SMARCA2 act	MPTP block	ATG4B inh	SMARCA2 conf	GAL4-VP16 Luc
CN(Cc1ccc(F)cc1)C(=O)CCc1nnc(-c2ccccc2)o1	-2	-4	2	0	2	/	/
N/C(Cc1cccs1)=N\OC(=O)COc1ccccc1Cl	3	-1	8.4*	-1	14	4	6.8*
Clc1ccccc1OCc1nc(-c2ccccn2)no1	10	0	12*	-1	-2	15*	8.7*
Cc1ccsc1/C=C1/SC(N2CC(C)OC(C)C2)=NC1=O (stereo unspecified)	-21	3	11*	-1	-7	0	1
COc1ccc(-c2cc(-c3cc(C)ccc3O)[nH]n2)cc1	-9	4	16*	3	3	17*	5.8*
C=CCN1C(=O)c2cccc3c(N4CCCCC4)ccc(c23)C1=O	24	1	2	1	-8	/	/
O=C(Cc1ccc(F)cc1)N(c1ccc(F)cc1)C1C=CS(=O)(=O)C1 (stereo unspecified)	10	-1	0	0	-12	/	/
COc1ccccc1-n1cc(-c2ccccc2)c2c(=S)nc[nH]c21	9	-2	8.4*	1	-3	1	1
C/C(CC(=O)Nc1cc(C)cc(C)c1)=N\NC(=O)c1ccccn1	-6	-2	9.8*	4	2	-2	3
C(=N\Nc1nc(Nc2ccccc2)nc(N2CCOCC2)n1)/c1c[nH]c2ccccc12	/	/	9.6*	/	-25	1	7.7*
Cc1ccc2cc(NC(=O)c3ccccc3)ccc2n1	-2	-1	9.2*	0	-13	7	13*
COC(=O)c1ccc2c(C(C)c3ccccc3O)c[nH]c2c1 (stereo unspecified)	/	/	-5	/	/	/	/
O=C(CSc1ccccc1)Nc1ccc2c(c1)OCO2	-1	-1	4	-3	-2	/	/
N/C(=N\OC(=O)c1ccc(Br)cc1)c1ccncc1	-3	3	4	1	12	/	/
N#Cc1c2n(c3c(=O)[nH]cnc13)CCCC2	2	1	9.3*	-2	-14	-5	-1
O=C1NC2c3ccccc3CC2O1 (stereo unspecified)	3	-2	1	1	-4	/	/
O=C(Nc1ccccn1)c1ccc([N+](=O)[O-])o1	-1	-1	/	2	5	/	/
CCCn1c(CC)nc([N+](=O)[O-])c1S(=O)(=O)c1ccccc1	8	-1	10*	-1	10	-12	-1
CCOC(=O)[C@]12CCCCC/C=C\1N(Cc1ccc(OC)cc1)C(=O)[C@H]2CC(=O)NCCCCc1ccccc1	/	/	-1	/	/	/	/
COc1ccc(CCN2CC(C(=O)N(C)CCOc3ccccc3)CCC2=O)cc1 (stereo unspecified)	2	0	0	-1	-2	/	/
O=C(COC(=O)c1cc(Br)c(Br)s1)NCCC1=CCCCC1	18	2	9.3*	0	2	-3	2
O=C(N[C@H](Cc1ccccc1)C(=O)N1CCCN(Cc2ccccc2F)CC1)[C@H]1O[C@@H](n2ccc(=O)[nH]c2=O)[C@H](O)[C@@H]1O	/	/	-4	/	/	/	/
Cc1cc(=O)oc2cc(OCCc3ccccc3)ccc12	-11	0	8.6*	0	-9	8.7*	21*
Cc1ccc(S(=O)(=O)/N=C(/NNC(=O)c2cccc(Cl)c2)c2ccccc2)cc1	-4	0	5	2	-6	/	/
c1ccc(-n2cnc3cc(NCc4ccco4)ccc32)cc1	-12	-3	9.6*	-4	-1	5	8.2*
CCOc1cc(NC(=S)NCc2ccco2)c(OCC)cc1NC(=O)C1CC1	4	2	8.0*	-2	2	-1	1

High-throughput results deposited in PubChem by several laboratories.
